PMC10765384 (Bioorganic chemistry, 2023)
Where two headings read alike, the source gives them in different places.

Columns and labels:
[1] = tested on: HBV DNA replication in HepAD38 cells; assay: Anti-HBV activity, 7-day assay in HepAD38 cells; format: cell-based, hepatitis B virus; details: for EC50: read-out: Anti-HBV activity EC50; for EC90: read-out: Anti-HBV activity EC90
[2] = Cytotoxicity, CellTiter 96 assay in PBM cells; format: cell-based, human; details: human, peripheral blood mononuclear (PBM) cells
How it was run: (§1)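 Colorimetric non-radioactive cell proliferation read-out (CellTiter 96). CC50 is the test compound concentration that inhibited cell growth by 50%.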

[3] = Cytotoxicity, CellTiter 96 assay in CEM cells; format: cell-based, human; details: human, T lymphoblast (CEM) cells
How it was run: as §1

[4] = Cytotoxicity, CellTiter 96 assay in Vero cells; format: cell-based, African green monkey; details: African green monkey, kidney (Vero) cells
How it was run: as §1

[5] = Cytotoxicity, CellTiter 96 assay in HepG2 cells; format: cell-based, human; details: human, hepatocellular carcinoma (HepG2) cells
How it was run: as §1

[6] = biological target: T1, CYP 1A2 (Homo sapiens, UniProt P05177); assay: CYP inhibition in human liver microsomes; format: in vitro ADME
T1 sequence (P05177 1-516): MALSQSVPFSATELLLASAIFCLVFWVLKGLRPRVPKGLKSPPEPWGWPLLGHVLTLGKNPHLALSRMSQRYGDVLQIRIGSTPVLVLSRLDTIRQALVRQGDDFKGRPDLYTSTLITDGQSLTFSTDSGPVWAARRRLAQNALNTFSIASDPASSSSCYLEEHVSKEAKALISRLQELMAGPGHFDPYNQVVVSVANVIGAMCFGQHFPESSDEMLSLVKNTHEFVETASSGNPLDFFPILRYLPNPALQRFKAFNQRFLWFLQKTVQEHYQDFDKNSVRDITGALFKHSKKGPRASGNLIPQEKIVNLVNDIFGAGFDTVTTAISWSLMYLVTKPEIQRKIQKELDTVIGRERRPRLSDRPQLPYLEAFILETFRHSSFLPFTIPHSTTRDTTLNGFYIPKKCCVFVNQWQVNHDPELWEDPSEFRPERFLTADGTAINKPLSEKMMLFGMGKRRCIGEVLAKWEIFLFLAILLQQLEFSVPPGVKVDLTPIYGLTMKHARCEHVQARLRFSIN
How it was run: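 Known CYP450 probe substrates were incubated with human liver microsomes (0.05–0.2 mg/mL), 1 mM NADPH, 100 mM potassium phosphate pH 7.4 and 3 mM MgCl2 at 37°C, with or without 10 μM test compound, in duplicate. Reactions were quenched with a solution containing internal standards. Each substrate's signature metabolite was quantified by LC/MS/MS.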

[7] = biological target: T2, CYP 2B6 (Homo sapiens, UniProt P20813); assay: CYP inhibition in human liver microsomes; format: in vitro ADME
T2 sequence (P20813 1-491): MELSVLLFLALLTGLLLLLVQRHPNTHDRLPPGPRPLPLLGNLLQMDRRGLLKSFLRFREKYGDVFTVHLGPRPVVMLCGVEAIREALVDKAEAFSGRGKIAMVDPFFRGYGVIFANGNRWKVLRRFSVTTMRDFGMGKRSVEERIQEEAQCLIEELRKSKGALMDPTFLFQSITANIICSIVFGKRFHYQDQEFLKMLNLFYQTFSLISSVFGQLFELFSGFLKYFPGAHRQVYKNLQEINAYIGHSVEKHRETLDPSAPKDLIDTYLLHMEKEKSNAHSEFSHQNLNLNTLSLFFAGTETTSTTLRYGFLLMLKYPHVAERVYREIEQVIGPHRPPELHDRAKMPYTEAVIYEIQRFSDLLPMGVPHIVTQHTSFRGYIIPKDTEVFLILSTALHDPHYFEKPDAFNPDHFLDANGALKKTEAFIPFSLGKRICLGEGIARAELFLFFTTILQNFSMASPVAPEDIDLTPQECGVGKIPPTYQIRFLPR

[8] = biological target: T3, CYP 2C8 (Homo sapiens, UniProt P10632); assay: CYP inhibition in human liver microsomes; format: in vitro ADME
T3 sequence (P10632 1-490): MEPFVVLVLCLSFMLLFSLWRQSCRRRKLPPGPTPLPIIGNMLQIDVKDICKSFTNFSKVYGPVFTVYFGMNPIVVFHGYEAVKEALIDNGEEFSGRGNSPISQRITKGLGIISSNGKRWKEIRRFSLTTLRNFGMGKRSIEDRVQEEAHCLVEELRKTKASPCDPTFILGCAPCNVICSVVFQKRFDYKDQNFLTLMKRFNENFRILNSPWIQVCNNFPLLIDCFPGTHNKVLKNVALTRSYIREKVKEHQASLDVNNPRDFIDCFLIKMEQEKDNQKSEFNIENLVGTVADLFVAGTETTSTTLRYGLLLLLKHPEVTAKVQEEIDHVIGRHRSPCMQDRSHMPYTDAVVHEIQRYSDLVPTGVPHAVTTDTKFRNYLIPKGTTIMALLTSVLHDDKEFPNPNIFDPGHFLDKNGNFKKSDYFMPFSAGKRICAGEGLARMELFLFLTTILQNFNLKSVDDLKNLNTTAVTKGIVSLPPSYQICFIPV

[9] = biological target: CYP 2C9 (Homo sapiens, UniProt P11712); assay: CYP inhibition in human liver microsomes; format: in vitro ADME
[10] = biological target: CYP 2C19 (Homo sapiens, UniProt P33261); assay: CYP inhibition in human liver microsomes; format: in vitro ADME
[11] = biological target: CYP 2D6 (Homo sapiens, UniProt P10635); assay: CYP inhibition in human liver microsomes; format: in vitro ADME
[12] = biological target: CYP 3A4 (Homo sapiens, UniProt P08684); assay: CYP inhibition in human liver microsomes; format: in vitro ADME; details: for CYP Inhibition (% at 10 μM) 3A4-M: midazolam substrate; for CYP Inhibition (% at 10 μM) 3A4-T: testosterone substrate
[13] = Cell permeability across Caco-2 cell monolayer; format: in vitro ADME; details: human
How it was run: (§2)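 Bidirectional transport of 2 μM test compound across Caco-2 monolayers at pH 7.4, in duplicate, with final DMSO below 1%. Plates were held 2 hr at 37°C, 5% CO2, saturated humidity, without shaking. Starting, donor and receiver solutions were analysed by LC/MS/MS. Lucifer yellow rejection after transport checked monolayer integrity.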

[14] = Liver microsome stability, mouse; format: in vitro ADME
How it was run: (§3)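 Test compound (1 μM), alone or with ritonavir at 0.3, 1 or 3 μM, was incubated with 1 mg/mL mouse or human liver microsomes in 100 mM potassium phosphate pH 7.4 with 5 mM MgCl2. NADPH (final 1 mM) started the reaction at 37°C. Aliquots at 0–90 min were quenched in ice-cold methanol, centrifuged, diluted 1:1 with water, and analysed by LC-MS/MS. Propranolol was the positive control.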

[15] = Liver microsome stability, human; format: in vitro ADME
How it was run: as §3

[16] = tested on: human peripheral blood mononuclear (PBM) cells; assay: Cytotoxicity, CellTiter 96 assay in PBM cells; format: cell-based; details: read-out: Cytotoxicity CC50 PBM; PBM cells
How it was run: as §1

[17] = tested on: human T lymphoblast (CEM) cells; assay: Cytotoxicity, CellTiter 96 assay in CEM cells; format: cell-based; details: read-out: Cytotoxicity CC50 CEM; CEM cells
How it was run: as §1

[18] = tested on: African green monkey kidney (Vero) cells; assay: Cytotoxicity, CellTiter 96 assay in Vero cells; format: cell-based; details: read-out: Cytotoxicity CC50 Vero; Vero cells
How it was run: as §1

[19] = tested on: human hepatocellular carcinoma (HepG2) cells; assay: Cytotoxicity, CellTiter 96 assay in HepG2 cells; format: cell-based; details: read-out: Cytotoxicity CC50 HepG2; HepG2 cells
How it was run: as §1

[20] = Formation of glutathione; format: in vitro ADME; details: human liver microsomes 1 mg/mL, 1 mM GSH, 60 min, 37°C
[21] = biological target: hERG (Homo sapiens, UniProt Q12809); assay: hERG inhibition, automated patch clamp in CHO cells; format: cell-based; details: room temperature
How it was run: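 Test article was applied at concentrations up to 10 μM, with n ≥ 3 per compound.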

[22] = tested on: Caco-2 cell monolayer; assay: Cell permeability across Caco-2 cell monolayer; format: in vitro ADME
How it was run: as §2

[23] = tested on: HBV; details: humanized mouse model, in combination with entecavir; ref [7],[8]; cited from earlier work
[24] = Hepatitis B virus, HePAD38, 168 h
[25] = HepAD38 cells, 7-day assay, HBV DNA

Sequence of CYP 3A4 (P08684 whole entry): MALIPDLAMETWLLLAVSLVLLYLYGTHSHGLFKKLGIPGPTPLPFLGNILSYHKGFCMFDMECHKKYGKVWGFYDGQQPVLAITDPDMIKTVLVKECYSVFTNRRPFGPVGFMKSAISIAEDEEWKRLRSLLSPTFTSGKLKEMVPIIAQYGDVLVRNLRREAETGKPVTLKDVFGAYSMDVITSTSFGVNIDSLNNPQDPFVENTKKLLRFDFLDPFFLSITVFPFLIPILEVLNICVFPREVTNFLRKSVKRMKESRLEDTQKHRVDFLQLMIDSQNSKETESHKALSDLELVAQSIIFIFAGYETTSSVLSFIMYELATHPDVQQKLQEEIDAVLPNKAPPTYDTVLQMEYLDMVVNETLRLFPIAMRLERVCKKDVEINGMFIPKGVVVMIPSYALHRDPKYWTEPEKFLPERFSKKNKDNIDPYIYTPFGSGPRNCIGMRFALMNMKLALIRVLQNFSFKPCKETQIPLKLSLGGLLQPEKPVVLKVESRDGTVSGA
Sequence of CYP 2C9 (P11712 whole entry): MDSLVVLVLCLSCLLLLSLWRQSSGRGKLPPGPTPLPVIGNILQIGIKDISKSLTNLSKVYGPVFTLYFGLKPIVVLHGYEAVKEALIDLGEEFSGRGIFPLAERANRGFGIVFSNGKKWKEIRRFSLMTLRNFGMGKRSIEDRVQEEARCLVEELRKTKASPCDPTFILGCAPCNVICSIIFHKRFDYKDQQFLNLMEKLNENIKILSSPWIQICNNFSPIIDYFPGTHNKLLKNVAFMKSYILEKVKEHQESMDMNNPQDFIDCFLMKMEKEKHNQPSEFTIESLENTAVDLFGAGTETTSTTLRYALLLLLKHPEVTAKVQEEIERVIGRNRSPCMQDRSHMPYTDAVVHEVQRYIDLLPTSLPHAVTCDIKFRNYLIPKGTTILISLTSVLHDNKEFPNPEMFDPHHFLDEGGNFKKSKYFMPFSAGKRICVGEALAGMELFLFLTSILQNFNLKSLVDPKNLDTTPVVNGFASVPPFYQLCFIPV
Sequence of CYP 2D6 (P10635 whole entry): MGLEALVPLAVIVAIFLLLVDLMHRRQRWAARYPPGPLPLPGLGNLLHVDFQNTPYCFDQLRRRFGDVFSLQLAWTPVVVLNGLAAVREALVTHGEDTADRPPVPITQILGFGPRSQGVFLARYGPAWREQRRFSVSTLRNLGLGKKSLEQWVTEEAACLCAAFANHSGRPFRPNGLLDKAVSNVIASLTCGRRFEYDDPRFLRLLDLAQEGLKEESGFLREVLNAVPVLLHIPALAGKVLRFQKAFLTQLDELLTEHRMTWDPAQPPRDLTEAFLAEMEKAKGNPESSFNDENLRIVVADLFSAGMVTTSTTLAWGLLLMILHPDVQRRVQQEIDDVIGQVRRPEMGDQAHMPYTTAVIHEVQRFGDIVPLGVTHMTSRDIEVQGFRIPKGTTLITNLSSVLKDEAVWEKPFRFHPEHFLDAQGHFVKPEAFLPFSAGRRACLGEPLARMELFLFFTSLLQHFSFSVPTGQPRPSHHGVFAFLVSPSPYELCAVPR
Sequence of CYP 2C19 (P33261 whole entry): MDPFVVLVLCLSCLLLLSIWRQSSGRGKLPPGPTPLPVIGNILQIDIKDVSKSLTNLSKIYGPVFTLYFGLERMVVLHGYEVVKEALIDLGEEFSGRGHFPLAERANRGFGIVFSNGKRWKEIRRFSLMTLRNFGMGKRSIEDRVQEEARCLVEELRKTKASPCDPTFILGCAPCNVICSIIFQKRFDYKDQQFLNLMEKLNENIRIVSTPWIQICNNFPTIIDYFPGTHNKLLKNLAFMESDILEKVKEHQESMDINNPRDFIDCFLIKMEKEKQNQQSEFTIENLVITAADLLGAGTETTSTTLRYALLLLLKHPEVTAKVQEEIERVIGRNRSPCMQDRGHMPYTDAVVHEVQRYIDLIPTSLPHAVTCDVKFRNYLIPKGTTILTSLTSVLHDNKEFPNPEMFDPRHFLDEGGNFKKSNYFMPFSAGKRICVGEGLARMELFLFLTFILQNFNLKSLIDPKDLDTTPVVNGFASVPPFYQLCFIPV
Sequence of hERG (Q12809 whole entry): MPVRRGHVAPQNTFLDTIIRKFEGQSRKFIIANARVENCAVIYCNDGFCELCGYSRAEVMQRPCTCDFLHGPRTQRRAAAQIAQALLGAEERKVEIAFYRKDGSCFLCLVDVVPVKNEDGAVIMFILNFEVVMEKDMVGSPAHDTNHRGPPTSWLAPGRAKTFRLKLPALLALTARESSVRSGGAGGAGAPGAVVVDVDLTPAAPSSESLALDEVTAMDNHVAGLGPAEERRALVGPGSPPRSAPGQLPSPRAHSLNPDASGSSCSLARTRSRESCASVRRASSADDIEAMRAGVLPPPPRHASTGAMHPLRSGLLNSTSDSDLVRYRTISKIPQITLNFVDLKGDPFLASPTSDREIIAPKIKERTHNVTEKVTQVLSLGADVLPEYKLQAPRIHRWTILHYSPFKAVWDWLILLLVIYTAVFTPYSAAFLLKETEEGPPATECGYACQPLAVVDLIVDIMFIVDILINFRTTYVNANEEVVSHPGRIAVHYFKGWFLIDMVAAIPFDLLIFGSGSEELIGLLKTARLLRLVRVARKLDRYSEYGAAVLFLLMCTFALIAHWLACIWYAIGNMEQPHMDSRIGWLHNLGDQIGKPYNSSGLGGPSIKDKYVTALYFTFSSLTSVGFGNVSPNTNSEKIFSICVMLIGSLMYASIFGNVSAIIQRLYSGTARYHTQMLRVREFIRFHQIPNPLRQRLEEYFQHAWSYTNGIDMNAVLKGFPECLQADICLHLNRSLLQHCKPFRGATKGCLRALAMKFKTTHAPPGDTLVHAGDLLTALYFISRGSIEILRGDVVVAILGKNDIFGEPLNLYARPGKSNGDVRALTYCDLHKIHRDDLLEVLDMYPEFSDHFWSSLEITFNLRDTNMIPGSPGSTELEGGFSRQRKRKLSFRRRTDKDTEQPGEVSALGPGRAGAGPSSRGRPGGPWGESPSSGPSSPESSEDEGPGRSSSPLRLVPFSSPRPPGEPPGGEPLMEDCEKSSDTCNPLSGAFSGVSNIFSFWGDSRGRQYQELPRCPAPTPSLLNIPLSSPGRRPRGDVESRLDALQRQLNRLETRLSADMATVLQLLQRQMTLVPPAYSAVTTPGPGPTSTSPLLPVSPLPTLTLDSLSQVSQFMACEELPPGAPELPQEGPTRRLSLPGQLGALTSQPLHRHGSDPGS

Structure (SMILES): C#CCn1c(C)c(C(=O)C(=O)NC(C)(C)C#C)c(C)c1C(=O)Nc1ccc(F)c(F)c1 [Compound 10a, N-(3,4-Difluorophenyl)-3,5-dimethyl-4-(2-((2-methylbut-3-yn-2-yl)amino)-2-oxoacetyl)-1-(prop-2-yn-1-yl)-1H-pyrrole-2-carboxamide]
- EC50 [1, 24]: 0.02 ± 0.03 nM
- EC90 [1, 24]: 0.0016 ± 0.0008 µM
- CC50 [2]: > 100 µM
- CC50 [3]: > 100 µM
- CC50 [4]: > 100 µM
- CC50 [5]: > 100 µM
- CYP Inhibition (% at 10 μM) 1A2 [6]: 9%
- CYP Inhibition (% at 10 μM) 2B6 [7]: 5%
- CYP Inhibition (% at 10 μM) 2C8 [8]: 95%
- CYP Inhibition (% at 10 μM) 2C9 [9]: 40%
- CYP Inhibition (% at 10 μM) 2C19 [10]: 34%
- CYP Inhibition (% at 10 μM) 2D6 [11]: 8%
- CYP Inhibition (% at 10 μM) 3A4-M [12]: 40%
- CYP Inhibition (% at 10 μM) 3A4-T [12]: 40%
- Papp A→B at 2 h, 2 μM ([13]; Caco-2, pH 7.4): 33.5 ×10⁻⁶ cm/s
- Papp B→A at 2 h, 2 μM ([13]; Caco-2, pH 7.4): 10.9 ×10⁻⁶ cm/s
- recovery at 2 h, 2 μM ([13]; Caco-2, pH 7.4, Mean Recovery % A-B, Caco-2, A-B): 100%
- recovery at 2 h, 2 μM ([13]; Caco-2, pH 7.4, Mean Recovery % B-A, Caco-2, B-A): 74.6%
- fold improvement of half-life on co-incubation with ritonavir ([14]; mouse liver microsomes, ritonavir at ratios up to 1/3): 45 fold
- half-life at 1 μM ([14]; mouse, mouse liver microsomes, pH 7.4): 2.4 min
- fold improvement of half-life on co-incubation with ritonavir ([15]; human liver microsomes, ritonavir at ratios up to 1/3): two-fold
- half-life at 1 μM ([15]; human, human liver microsomes, pH 7.4): 9 min

Structure (SMILES): C#CCNC(=O)C(=O)c1c(C)c(C(=O)Nc2ccc(F)c(F)c2)n(C)c1C [GLP-26, reference compound]
- EC50 [1, 25]: 4.6 ± 2 nM
- EC90 [1, 25]: 0.0168 ± 0.0071 µM
- CC50 [16]: > 100 µM
- CC50 [17]: > 100 µM
- CC50 [18]: 46 ± 30 µM
- CC50 [19]: > 100 µM
- GSH % Reactive metabolites at 25 μM [20]: 0.8%
- hERG % Inhibition at 10 μM [21]: 46.6%
- CYP Inhibition (% at 10 μM) 1A2 [6]: −9.6%
- CYP Inhibition (% at 10 μM) 2B6 [7]: −1.6%
- CYP Inhibition (% at 10 μM) 2C8 [8]: 54%
- CYP Inhibition (% at 10 μM) 2C9 [9]: 11.7%
- CYP Inhibition (% at 10 μM) 2C19 [10]: 15.9%
- CYP Inhibition (% at 10 μM) 2D6 [11]: 9.5%
- CYP Inhibition (% at 10 μM) 3A4-M [12]: −7.2%
- CYP Inhibition (% at 10 μM) 3A4-T [12]: 8.3%
- Permeability A-B ([22]; Caco-2, 2 μM, pH 7.4, 2 hr, A-B): 23.5 10^−6 cm/s
- Permeability B-A ([22]; Caco-2, 2 μM, pH 7.4, 2 hr, B-A): 22.8 10^−6 cm/s
- Mean Recovery % A-B ([22]; Caco-2, A-B): 86.3%
- Mean Recovery % B-A ([22]; Caco-2, B-A): 98.7%
- Liver microsome stability t1/2 Mouse ([14]; mouse liver microsomes 1 mg/mL, compound alone): 41 min
- Liver microsome stability t1/2 Human ([15]; human liver microsomes 1 mg/mL, compound alone): >60 min
- antiviral response [23]: sustained antiviral response up to 12 weeks post treatment
